# Measured values as given in paper PMC6704442 (ACS Omega, 2019).
# Where “and” joins values, the source holds several entries; their conditions need not be identical. Equal entries are not always repeated.
# How the values were obtained:
# [1] = 40 mg kg^–1; cited from earlier work
# [2] = target: human serum albumin (HSA) (Homo sapiens, UniProt P02768); test: HSA binding by steady-state fluorescence quenching; conditions: 300 K, ±2σ
# Summary of the method: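 Human serum albumin (5 μM, 3 mL, freshly prepared in buffer) was titrated with successive additions of test compound stock at 300 K. Excitation was 283 nm and emission was read at 372 nm, with slits of 1 and 5 nm. Fluorescence was inner-filter corrected. KSV came from the Stern–Volmer equation; Ka and n came from log[(F0−F)/F] versus log[Q]. Performed in triplicate.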
# [3] = literature value for comparison; cited from earlier work
# H1 histone = H1 histone binding by steady-state fluorescence quenching; conditions: 300 K, ±2σ
# Sequence of human serum albumin (HSA) (P02768 25-609): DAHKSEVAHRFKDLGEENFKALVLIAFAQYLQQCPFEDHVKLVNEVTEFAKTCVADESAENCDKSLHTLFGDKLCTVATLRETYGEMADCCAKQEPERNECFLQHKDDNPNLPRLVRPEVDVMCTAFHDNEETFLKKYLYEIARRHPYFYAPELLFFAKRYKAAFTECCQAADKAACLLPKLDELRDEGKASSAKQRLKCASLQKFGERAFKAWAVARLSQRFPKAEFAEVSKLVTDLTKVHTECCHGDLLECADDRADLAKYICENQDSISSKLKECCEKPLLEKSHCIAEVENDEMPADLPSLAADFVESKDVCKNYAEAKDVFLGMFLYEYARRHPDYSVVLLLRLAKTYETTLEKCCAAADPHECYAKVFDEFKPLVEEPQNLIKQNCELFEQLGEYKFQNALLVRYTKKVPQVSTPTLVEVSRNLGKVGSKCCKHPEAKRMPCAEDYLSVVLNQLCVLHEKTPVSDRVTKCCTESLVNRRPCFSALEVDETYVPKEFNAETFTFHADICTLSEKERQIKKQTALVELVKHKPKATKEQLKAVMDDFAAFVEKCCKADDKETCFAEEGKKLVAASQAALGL
Structure (SMILES),tmax [1] [h],"KSV × 10^–3 (Stern-Volmer constant), HSA [2]","n (number of binding sites), HSA [2]",AUCtotal [3] [μg h L^–1],CLapp [3] [L h^–1],Vd [3] [L],t1/2e [3] [h],"KSV × 10^–3 (Stern-Volmer constant), H1 (H1 histone)","n (number of binding sites), H1 (H1 histone)"
"[Cl][Ru]([Cl])([Cl])[Cl].[Na+].c1ccc2[nH]ncc2c1.c1ccc2[nH]ncc2c1 [KP-1339/IT139, sodium trans-[tetrachloridobis(1H-indazole)ruthenate(III)]]",2.5,,,,,,,,
Cc1ccc(C(C)C)cc1.[Cl][Ru]([Cl])[PH]12CN3CN(CN(C3)C1)C2 [RAPTA-C],,7.06 ± 1.37 × 10^–3,0.87 ± 0.04,891,0.009,0.153,11.47,1.85 ± 0.21 × 10^–3,1.06 ± 0.03
N.N.[Cl][Pt][Cl] [cisplatin],,0.58 ± 0.14 × 10^–3,1.18 ± 0.21,,,,,2.28 ± 0.59 × 10^–3,0.48 and 0.48 ± 0.14
